Measured values as given in ChEMBL document CHEMBL4431326, “Tumor Targeting with Novel 6-Substituted Pyrrolo [2,3-d] Pyrimidine Antifolates with Heteroatom Bridge Substitutions via Cellular Uptake by Folate Receptor α and the Proton-Coupled Folate Transporter and Inhibition of de Novo Purine Nucleotide Biosynthesis” (J Med Chem, 2016).
Active and inactive are the calls of the source. The calls are words filed in the database; no cut-off is given here.

Experiments:
IGROV-1 [1] = test: Antiproliferative activity against human IGROV1 cells expressing human FR-alpha/PCFT assessed as reduction in cell viability measured after 96 hrs by Cell-Titer Blue fluorescence analysis; format: functional, cell-based; details: IGROV-1, 96 h
IGROV-1 [2] = test: Antiproliferative activity against human IGROV1 cells expressing human FR-alpha/PCFT assessed as reduction in cell viability measured after 96 hrs in presence of folic acid by Cell-Titer Blue fluorescence analysis; format: functional, cell-based; details: IGROV-1, 96 h
IGROV-1 [3] = test: Antitumor activity against human IGROV1 cells xenografted into folate-deficient diet fed SCID mouse assessed as tumor growth at 28 mg/kg, iv administered […] post 2 days of tumor implantation measured on day 20 relative to control; format: functional
Procedure, shortened: (§1)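 Female NCR SCID mice (11 weeks old, ~20 g) are fed a folate-deficient diet from 14 days before implant. IGROV1 fragments (30–60 mg) are trocar-implanted subcutaneously in both flanks, and mice are randomised at 5/group. Tail-vein dosing starts on day 2: 28 mg/kg/inj Q3dx5, or 96 or 150 mg/kg/inj Q3dx4. Vehicle is 5% ethanol, 1% Tween-80, 0.5% NaHCO3 in water at pH 6.5. Caliper tumor mass is (a×b²)/2, T/C is taken when controls reach 700–1200 mg, and weights are recorded daily.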

IGROV-1 [4] = test: Antitumor activity against human IGROV1 cells xenografted into folate-deficient diet fed SCID mouse assessed as tumor cell kill at 28 mg/kg, iv administered […] post 2 days of tumor implantation measured on day 20; format: functional; procedure, shortened: as §1
IGROV-1 [5] = test: Antitumor activity against human IGROV1 cells xenografted into folate-deficient diet fed SCID mouse assessed as tumor growth at 96 mg/kg, iv administered […] post 2 days of tumor implantation measured on day 20 relative to control; format: functional
Procedure, shortened: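 Female NCR SCID mice, 11 weeks, ~20 g, on folate-deficient or standard diet from 14 days pre-implant; bilateral s.c. IGROV1 fragments (30–60 mg); 5 mice/group; tail-vein dosing from day 2 (Q3d schedules) in 5% ethanol, 1% Tween-80, 0.5% NaHCO3, water, pH 6.5; caliper mass (a×b²)/2; T/C and T−C delay.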

IGROV-1 [6] = test: Antitumor activity against human IGROV1 cells xenografted into folate-deficient diet fed SCID mouse assessed as tumor growth delay at 96 mg/kg, iv administered […] post 2 days of tumor implantation; format: functional
IGROV-1 [7] = test: Antitumor activity against human IGROV1 cells xenografted into folate-deficient diet fed SCID mouse assessed as tumor cell kill at 96 mg/kg, iv administered […] post 2 days of tumor implantation measured on day 20; format: functional
[8] = Toxicity in folate-deficient diet fed SCID mouse xenografted with human IGROV1 cells assessed as body weight loss at 28 mg/kg, iv administered […] post 2 days of tumor implantation measured during compound treatment; format: organism-based; details: in vivo, 48 h; procedure, shortened: as §1
[9] = Toxicity in folate-deficient diet fed SCID mouse xenografted with human IGROV1 cells assessed as body weight loss at 28 mg/kg, iv administered […] post 2 days of tumor implantation measured after 48 hrs of last dosage; format: organism-based; details: in vivo; procedure, shortened: as §1
[10] = Toxicity in folate-deficient diet fed SCID mouse xenografted with human IGROV1 cells assessed as body weight loss at 96 and 150 mg/kg, iv administered […] post 2 days of tumor implantation measured after 48 hrs of last dosage; format: organism-based; details: in vivo; procedure, shortened: as §1
[11] = Toxicity in standard diet fed SCID mouse xenografted with human IGROV1 cells assessed as body weight loss at 28 mg/kg, iv administered […] post 2 days of tumor implantation measured during compound treatment; format: organism-based; details: in vivo, 48 h
Procedure, shortened: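 Standard-diet female NCR SCID mice bearing bilateral s.c. IGROV1 fragments; i.v. tail-vein dosing from day 2 post-implant, Q3dx5, vehicle 5% ethanol/1% Tween-80/0.5% NaHCO3 in water, pH 6.5; mice weighed and assessed daily during and after treatment; weight loss recorded as nadir.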

[12] = Cytotoxicity in RFC-null Chinese hamster R2 cells assessed as reduction in cell viability measured after 96 hrs by Cell-Titer Blue fluorescence analysis; format: cell-based; details: Cricetulus griseus, R2, 96 h
[13] = Cytotoxicity in PCFT-null Chinese hamster R2 cells assessed as reduction in cell viability measured after 96 hrs by Cell-Titer Blue fluorescence analysis; format: cell-based; details: Cricetulus griseus, R2, 96 h
KB [14] = test: Antiproliferative activity against human KB cells expressing human RFC/FR-alpha/PCFT assessed as reduction in cell viability measured after 96 hrs by Cell-Titer Blue fluorescence analysis; format: functional, cell-based
KB [15] = test: Antiproliferative activity against human KB cells expressing human RFC/FR-alpha/PCFT assessed as reduction in cell viability measured after 96 hrs in presence of folic acid by Cell-Titer Blue fluorescence analysis; format: functional, cell-based
[16] = biological target: T1, GAR transformylase/AICAR transformylase (Homo sapiens) (UniProt P31939+P22102); test: Inhibition of GARFTase/AICARFTase in human KB cells expressing RFC/FR-alpha/PCFT assessed as cell growth inhibition measured after 96 hrs in presence of 60 uM adenosine by Cell-Titer Blue fluorescence analysis; format: cell-based
T1 sequence (P31939 whole entry, looked up, one chain of several): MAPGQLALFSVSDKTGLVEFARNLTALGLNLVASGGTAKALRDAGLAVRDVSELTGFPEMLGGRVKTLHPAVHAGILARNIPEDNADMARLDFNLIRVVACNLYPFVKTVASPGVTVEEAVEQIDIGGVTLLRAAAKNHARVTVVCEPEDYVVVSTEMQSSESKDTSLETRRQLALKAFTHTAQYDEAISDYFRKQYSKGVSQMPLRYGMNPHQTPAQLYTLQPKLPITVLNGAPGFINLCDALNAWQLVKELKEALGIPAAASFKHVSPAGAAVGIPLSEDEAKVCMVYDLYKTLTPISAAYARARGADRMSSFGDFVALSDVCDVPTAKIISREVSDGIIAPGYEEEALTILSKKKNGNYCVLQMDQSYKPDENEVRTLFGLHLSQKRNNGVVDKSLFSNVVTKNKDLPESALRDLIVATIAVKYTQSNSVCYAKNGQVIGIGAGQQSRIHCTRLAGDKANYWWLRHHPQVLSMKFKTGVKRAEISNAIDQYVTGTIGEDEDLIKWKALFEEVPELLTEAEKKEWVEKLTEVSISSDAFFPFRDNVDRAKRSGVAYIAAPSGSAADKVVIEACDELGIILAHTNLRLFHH

[17] = biological target: T1, GAR transformylase/AICAR transformylase (Homo sapiens); test: Inhibition of GARFTase/AICARFTase in human KB cells expressing RFC/FR-alpha/PCFT assessed as cell growth inhibition measured after 96 hrs in presence of 10 uM thymidine by Cell-Titer Blue fluorescence analysis; format: cell-based
[18] = biological target: Bifunctional purine biosynthesis protein ATIC (Homo sapiens) (UniProt P31939); test: Inhibition of AICARFTase in human KB cells expressing RFC/FR-alpha/PCFT assessed as cell growth inhibition measured after 96 hrs in presence of 320 uM AICA by Cell-Titer Blue fluorescence analysis; format: cell-based
Chain of Bifunctional purine biosynthesis protein ATIC (Homo sapiens) (P31939 whole entry, looked up): as the sequence (P31939 whole entry, looked up, one chain of several) above

[19] = biological target: Folate receptor alpha (Homo sapiens) (UniProt P15328); test: Displacement of [3H]folic acid from human FR-alpha receptor expressed in Chinese hamster RT16 cells measured after 15 mins relative to folic acid; format: cell-based; set-up: concentration or dose not given beside the values
Chain of Folate receptor alpha (Homo sapiens) (P15328 25-234 limits assumed): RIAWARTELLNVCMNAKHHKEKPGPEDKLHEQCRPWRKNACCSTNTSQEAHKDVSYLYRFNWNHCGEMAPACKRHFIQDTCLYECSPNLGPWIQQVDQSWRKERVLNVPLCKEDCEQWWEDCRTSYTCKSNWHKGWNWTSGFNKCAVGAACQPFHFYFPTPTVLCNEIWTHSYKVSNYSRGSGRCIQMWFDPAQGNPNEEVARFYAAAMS

[20] = biological target: T2, Proton-coupled folate transporter (Homo sapiens) (UniProt Q96NT5); test: Inhibition of [3H]MTX uptake at human PCFT expressed in Chinese hamster R2/PCFT4 cells at 10 uM and pH 5.5 measured after 5 mins; format: cell-based
T2 sequence (whole entry): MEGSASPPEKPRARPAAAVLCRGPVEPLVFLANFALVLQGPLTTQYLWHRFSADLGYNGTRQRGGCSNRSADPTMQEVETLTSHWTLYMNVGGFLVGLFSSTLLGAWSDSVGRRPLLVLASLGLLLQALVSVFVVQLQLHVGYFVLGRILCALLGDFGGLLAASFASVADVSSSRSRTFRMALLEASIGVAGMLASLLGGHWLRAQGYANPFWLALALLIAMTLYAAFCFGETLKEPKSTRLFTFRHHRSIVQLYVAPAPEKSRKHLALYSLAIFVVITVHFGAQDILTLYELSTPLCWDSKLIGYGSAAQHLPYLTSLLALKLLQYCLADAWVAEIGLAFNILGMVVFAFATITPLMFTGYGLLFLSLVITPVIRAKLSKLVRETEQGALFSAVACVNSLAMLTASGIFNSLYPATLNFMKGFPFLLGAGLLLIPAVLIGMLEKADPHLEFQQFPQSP

[21] = biological target: T2, Proton-coupled folate transporter (Homo sapiens); test: Inhibition of [3H]MTX uptake at human PCFT expressed in Chinese hamster R2/PCFT4 cells at 10 uM and pH 6.8 measured after 5 mins; format: cell-based
[22] = biological target: T2, Proton-coupled folate transporter (Homo sapiens); test: Inhibition of [3H]MTX uptake at human PCFT expressed in Chinese hamster R2/PCFT4 cells at 1 uM and pH 5.5 measured after 5 mins; format: cell-based
[23] = biological target: T3, Proton-coupled folate transporter (Homo sapiens, UniProt Q96NT5); test: Inhibition of [3H]MTX uptake at human PCFT expressed in Chinese hamster R2/PCFT4 cells at pH 5.5 measured after 5 mins by Dixon plot analysis; format: cell-based
T3 sequence (Q96NT5 whole entry): T2 sequence (whole entry)

[24] = biological target: T4, Trifunctional purine biosynthetic protein adenosine-3 (Homo sapiens, UniProt P22102); test: Inhibition of GARFTase in human KB cells expressing RFC/FR-alpha/PCFT assessed as decrease in incorporation of [14C(U)]-glycine into [14C]formyl GAR incubated for 1 hr followed by addition of [14C(U)]-glycine measured after 16 hrs in presence of azaserine; format: cell-based
T4 sequence (P22102 whole entry): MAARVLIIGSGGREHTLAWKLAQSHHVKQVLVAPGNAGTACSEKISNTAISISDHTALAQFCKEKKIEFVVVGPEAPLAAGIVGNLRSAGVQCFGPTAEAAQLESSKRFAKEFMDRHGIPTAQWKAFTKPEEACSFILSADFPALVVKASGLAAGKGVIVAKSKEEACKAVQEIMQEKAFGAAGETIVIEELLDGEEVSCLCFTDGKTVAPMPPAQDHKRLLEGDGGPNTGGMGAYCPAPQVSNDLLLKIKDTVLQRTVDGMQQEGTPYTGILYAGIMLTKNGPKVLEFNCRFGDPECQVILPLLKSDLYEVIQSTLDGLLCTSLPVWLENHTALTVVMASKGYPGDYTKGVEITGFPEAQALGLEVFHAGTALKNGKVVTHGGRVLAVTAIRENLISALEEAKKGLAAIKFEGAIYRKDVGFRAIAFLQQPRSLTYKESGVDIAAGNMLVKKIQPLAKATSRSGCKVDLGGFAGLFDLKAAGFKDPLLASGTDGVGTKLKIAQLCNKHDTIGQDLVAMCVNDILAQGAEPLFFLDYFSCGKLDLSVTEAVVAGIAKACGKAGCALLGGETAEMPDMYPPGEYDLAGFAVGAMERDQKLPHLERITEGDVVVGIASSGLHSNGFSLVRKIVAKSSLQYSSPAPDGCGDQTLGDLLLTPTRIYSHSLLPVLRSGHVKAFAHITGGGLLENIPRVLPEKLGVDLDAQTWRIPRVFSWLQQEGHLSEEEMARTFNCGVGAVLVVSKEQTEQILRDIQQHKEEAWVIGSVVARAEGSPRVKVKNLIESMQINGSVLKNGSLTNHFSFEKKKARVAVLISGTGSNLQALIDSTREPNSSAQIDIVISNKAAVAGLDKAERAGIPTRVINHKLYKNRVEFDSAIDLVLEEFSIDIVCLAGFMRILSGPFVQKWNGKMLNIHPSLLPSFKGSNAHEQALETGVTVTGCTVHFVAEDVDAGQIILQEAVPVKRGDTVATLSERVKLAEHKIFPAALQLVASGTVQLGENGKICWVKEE

[25] = biological target: T4, Trifunctional purine biosynthetic protein adenosine-3; test: Inhibition of recombinant N-terminal 6His-tagged human GARFTase assessed as formation of 5,8-dideazafolate from 10-formyl-5,8-dideazafolic acid measured at every 15 seconds over 20 min by spectrophotometric analysis
[26] = biological target: Folate receptor beta (Homo sapiens) (UniProt P14207); test: Displacement of [3H]folic acid from human FR-beta receptor expressed in Chinese hamster D4 cells measured after 15 mins relative to folic acid; format: cell-based
Chain of Folate receptor beta (Homo sapiens) (P14207 17-230 limits assumed): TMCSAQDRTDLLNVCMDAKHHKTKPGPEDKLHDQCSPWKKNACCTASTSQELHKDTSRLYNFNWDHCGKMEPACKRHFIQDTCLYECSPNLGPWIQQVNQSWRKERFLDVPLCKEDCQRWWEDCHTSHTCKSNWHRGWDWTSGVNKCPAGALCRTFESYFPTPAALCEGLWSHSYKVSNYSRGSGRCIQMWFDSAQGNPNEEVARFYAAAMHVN

Row | SMILES | IC50 [12] [nM] | IC50 [13] [nM] | IC50 (KB [14]) [nM] | IC50 (KB [15]) [nM] | inhibition [16] | inhibition [17] | inhibition [18] | inhibition [19] [%] | inhibition [20] | inhibition [21] | inhibition [22] | Ki [23] [nM] | IC50 [24] [nM] | Ki [25] [nM] | further results
1 | Nc1nc2[nH]c(CCCc3ccc(C(=O)N[C@@H](CCC(=O)O)C(=O)O)s3)cc2c(=O)[nH]1 | – | – | – | – | – | – | – | – | – | – | – | – | – | – | IC50 (IGROV-1 [1]): 0.95 nM; IC50 (IGROV-1 [2]): 213 nM; T/C (IGROV-1 [3]): 35%; LCK (IGROV-1 [4]): 1.4; T/C (IGROV-1 [5]): 29%; Time (IGROV-1 [6]): 9 days; LCK (IGROV-1 [7]): 1.4; Activity [8]: 15%; Activity [9]: Non-Toxic; Activity [10]: Non-Toxic; Activity [11]: Non-Toxic
2 | Nc1nc2[nH]c(CCN(C(=O)C(F)(F)F)c3ccc(C(=O)N[C@@H](CCC(=O)O)C(=O)O)cc3)cc2c(=O)[nH]1 | > 1000 | > 1000 | 0.56 | 924 | inactive | Active | Active | < 15 | 80 to 90% | 40 to 60% | 30 to 60% | 800 | 4.95 | 122 | –
3 | CC(=O)N(CCc1cc2c(=O)[nH]c(N)nc2[nH]1)c1ccc(C(=O)N[C@@H](CCC(=O)O)C(=O)O)cc1 | > 1000 | > 1000 | 2.57 | > 1000 | inactive | Active | Active | < 15 | 80 to 90% | Active | 30 to 60% | 1680 | 5.58 | 62 | –
4 | Nc1nc2[nH]c(CCSc3ccc(C(=O)N[C@@H](CCC(=O)O)C(=O)O)cc3)cc2c(=O)[nH]1 | > 1000 | > 1000 | 1.66 | > 1000 | inactive | Active | Active | 60 to 110 | 80 to 90% | Active | 30 to 60% | 1480 | 5.25 | 201 | inhibition [26]: 60 to 110%
5 | Nc1nc2[nH]c(CCN(C=O)c3ccc(C(=O)N[C@@H](CCC(=O)O)C(=O)O)cc3)cc2c(=O)[nH]1 | > 1000 | > 1000 | 2.09 | > 1000 | inactive | Active | Active | < 15 | 80 to 90% | Active | 30 to 60% | 730 | 2.11 | 99 | –
6 | Nc1nc2[nH]c(CCCc3ccc(C(=O)N[C@@H](CCC(=O)O)C(=O)O)cc3)cc2c(=O)[nH]1 | – | – | – | – | – | – | – | – | Active | 40 to 60% | Active | 220 | – | – | IC50 (IGROV-1 [2]): > 1000 nM
7 | Nc1nc2[nH]c(CCOc3ccc(C(=O)N[C@@H](CCC(=O)O)C(=O)O)cc3)cc2c(=O)[nH]1 | 940 | > 1000 | 0.34 | 704 | inactive | Active | Active | 60 to 110 | 80 to 90% | 40 to 60% | 30 to 60% | 640 | 6.62 | 61 | inhibition [26]: 60 to 110%
